Source: ChEMBL document CHEMBL3351820, “Development of novel membrane active lipidated peptidomimetics active against drug resistant clinical isolates” (Bioorg Med Chem, 2014)
In brackets after ≈: the same amount, converted by molar mass. Activity calls are given as the source filed them. The calls are words filed in the database; no cut-off is given here. Where a SMILES comes first, the peptide text is derived from it. [ ]: non-standard residue; d: D form. The star is where a group is joined. Myristoyl = CCCCCCCCCCCCCC(=O)*; 3Abz = Nc1cccc(C(=O)O)c1; Orn = NCCC[CH](N)C(=O)O

How the values were obtained:
[1] = Stability in human plasma after 4 days by analytical RP-HPLC; format: ADME, cell-free; conditions: read-out: Stability
Summary of the method: (§1)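 Heparinized fresh human plasma (1 mL) plus 50 μL of a […] aqueous stock, incubated at 37 °C. At intervals, 100 μL aliquots precipitated with 200 μL 95% ethanol, held 15 min at 4 °C, spun at 18,000 g for 2 min. Supernatant analysed by C18 RP-HPLC.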

Bacillus subtilis = experiment: Antibacterial activity against Bacillus subtilis MTCC 2763 after 18 hrs by micro dilution broth assay; format: functional; conditions: MTCC 2763, 18 h
Summary of the method: (§2)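 Broth microdilution (modified CLSI): mid-log inoculum at 10^5 CFU/mL in Mueller-Hinton broth; serial 2-fold dilutions of sample in 0.001% acetic acid with 0.2% BSA added. Incubated overnight at 37 °C with agitation; A600 read at 18 h. Drug-free culture and uninoculated broth as controls; triplicate.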

[2] = Therapeutic index, ratio of HC50 for human RBCs to MIC for Escherichia coli MTCC 0723; conditions: red blood cells (RBCs), read-out: TI
Escherichia coli [3] = experiment: Growth inhibition of Escherichia coli MTCC 0723 at 2 times MIC by time-kill assay; format: functional, organism-based
Summary of the method: (§3)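 Time-kill: mid-log cells (2×10^5 CFU/mL) in MHB, untreated or exposed at 1, 2, 4 and 8×MIC at 37 °C. Aliquots taken at 0, 15, 30, 60, 120 and 240 min, serially 10-fold diluted, plated on Mueller-Hinton agar for 18 h at 37 °C. Log CFU/mL plotted against time versus untreated control; two independent experiments in triplicate.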

Plasma = experiment: Stability in human plasma after 24 hrs by analytical RP-HPLC; format: ADME, cell-free; summary of the method: as §1
Escherichia coli [4] = experiment: Antibacterial activity against Escherichia coli MTCC 0723 after 18 hrs by micro dilution broth assay; format: functional; conditions: MTCC 0723, 18 h; summary of the method: as §2
Staphylococcus aureus [5] = experiment: Bactericidal activity against Staphylococcus aureus MTCC 3160 assessed as log reduction in bacterial growth at 4 to 8 times MIC up to 30 mins by time-kill assay relative to control; format: functional; summary of the method: as §3
[6] = Membrane permeabilization activity assessed as release of calcein from PC/PE/PI/ergosterol liposomes at 20 ug/ml after 5 mins by spectrofluorimetry; format: ADME
Summary of the method: (§4)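 Calcein-loaded LUVs, PE/PG (bacterial mimic) or PC/PE/PI/ergosterol (fungal mimic), exposed to 1-20 μg/mL for 5 min before fluorescence reading. Triton X-100 in Tris-HCl/NaCl/EDTA buffer sets 100% leakage; % leakage = 100(F−F0)/(Ft−F0). Run in triplicate, two independent experiments, mean ± SD.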

[7] = Proteolytic stability assessed as alpha-chymotrypsin (unknown origin)-mediated degradation after 4 days by analytical RP-HPLC; format: ADME, Homo sapiens; conditions: 96 h
Summary of the method: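 Peptide (1 mg/mL sample solution) and enzyme solution (1 mg per 50 mL) in 0.1 M NH4HCO3 pH 8.2, combined with buffer and incubated at 37 °C. Aliquots taken over time, quenched with 10% formic acid. Remaining peptide quantified by C18 RP-HPLC with a water/acetonitrile gradient (0.05% TFA); enzyme-free control run alongside.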

Candida albicans [8] = experiment: Antifungal activity against fluconazole-resistant Candida albicans PGI/ DML0109 clinical isolate after 48 to 72 hrs by M27-A method; format: functional
Summary of the method: (§5)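 Fungi at 2.5×10^3 cfu/mL in RPMI 1640 (L-glutamine, no glucose or NaHCO3, pH 7.0 with 0.165 M MOPS). Mixed 1:1 with serial 2-fold dilutions in water, incubated at 37 °C with shaking, 24 h for A. fumigatus and 48–72 h for C. albicans. Growth read by absorbance at 600 nm. MIC taken as the lowest concentration with no growth.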

Staphylococcus aureus [9] = experiment: Membrane disruption effect in Staphylococcus aureus MTCC 3160 assessed as surface blebs and aggregation at 4 times MIC by scanning electron microscopy; format: functional, organism-based
Summary of the method: (§6)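 SEM: E. coli and S. aureus at 1×10^6 CFU/mL in 10 mM PBS pH 7.4 with 100 mM NaCl, exposed at 4×MIC at 37 °C. […] After 30 min, cells fixed in 4% glutaraldehyde/0.2 M cacodylate for 3 h at 4 °C, ethanol-dehydrated, HMDS-dried, gold-coated (~20 nm).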

Staphylococcus aureus [10] = experiment: Growth inhibition of Staphylococcus aureus MTCC 3160 at 2 times MIC by time-kill assay; format: functional, organism-based; summary of the method: as §3
Aspergillus fumigatus [11] = experiment: Antifungal activity against Aspergillus fumigatus ATCC 42203 after 24 hrs by M27-A method; format: functional; conditions: ATCC 42203, 24 h
Summary of the method: (§7)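 Fungi at 2.5×10^3 cfu/mL in RPMI 1640 (L-glutamine, no glucose or NaHCO3, buffered pH 7.0 with 0.165 M MOPS), mixed 1:1 with serial 2-fold aqueous dilutions. Incubated at 37 °C with shaking, 24 h for Aspergillus, 48-72 h for Candida and Cryptococcus; A600 read. MIC taken as lowest concentration with no growth.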

Staphylococcus aureus [12] = experiment: Antibacterial activity against methicillin-resistant Staphylococcus aureus PGI/ DML03149 clinical isolate after 16 days by serial passage resistance development assay; format: functional, organism-based
Summary of the method: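 MRSA clinical isolate serially passaged for 16 days. Each day MICs were set up in microtiter wells over doubling-dilution concentrations, 18 h incubation. Cells from triplicate wells at the concentration still permitting visible growth were diluted to about 2×10^5 CFU/mL to seed the next exposure. MIC was tracked across passages.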

Staphylococcus aureus [13] = experiment: Antibacterial activity against methicillin-resistant Staphylococcus aureus PGI/ DML03149 clinical isolate after 18 hrs by micro dilution broth assay; format: functional; conditions: PGI/ DML03149, 18 h
[14] = Membrane permeabilization activity assessed as release of calcein from PC/PE/PI/ergosterol liposomes at 4 ug/ml after 5 mins by spectrofluorimetry; format: ADME; summary of the method: as §4
Escherichia coli [15] = experiment: Membrane disruption effect in Escherichia coli MTCC 0723 assessed as surface blebs and aggregation at 4 times MIC by scanning electron microscopy; format: functional, organism-based; summary of the method: as §6
Staphylococcus aureus [16] = experiment: Antibacterial activity against Staphylococcus aureus MTCC 3160 after 18 hrs by micro dilution broth assay; format: functional; conditions: MTCC 3160, 18 h; summary of the method: as §2
Escherichia coli [17] = experiment: Bactericidal activity against Escherichia coli MTCC 0723 assessed as log reduction in bacterial growth at 4 to 8 times MIC up to 30 mins by time-kill assay relative to control; format: functional; summary of the method: as §3
[18] = Membrane permeabilization activity assessed as release of calcein from PE/PG liposomes at 4 ug/ml after 5 mins by spectrofluorimetry; format: ADME; summary of the method: as §4
Escherichia coli [19] = experiment: Bactericidal activity against Escherichia coli MTCC 0723 at 4 to 8 times MIC by time-kill assay; format: functional, organism-based; summary of the method: as §3
Staphylococcus aureus [20] = experiment: Bactericidal activity against Staphylococcus aureus MTCC 3160 at 4 to 8 times MIC by time-kill assay; format: functional, organism-based; summary of the method: as §3
Escherichia coli [21] = experiment: Binding affinity to Escherichia coli plasmid DNA at 12 ug/ml after 1 hr by gel retardation assay
Summary of the method: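 Gel retardation: 100 ng plasmid DNA from E. coli PGI/DML02292 mixed with varying peptide amounts in binding buffer (10 mM Tris-HCl pH 8.0, 5% glycerol, 1 mM EDTA, 1 mM DTT, 20 mM KCl, 50 μg/mL BSA). Held 1 h at room temperature, then run on 1% agarose in 0.5× TBE. Polymyxin B as standard.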

Pseudomonas aeruginosa = experiment: Antibacterial activity against Pseudomonas aeruginosa MTCC 2295 after 18 hrs by micro dilution broth assay; format: functional; conditions: MTCC 2295, 18 h; summary of the method: as §2
[22] = Membrane permeabilization activity assessed as release of calcein from PE/PG liposomes at 20 ug/ml after 5 mins by spectrofluorimetry; format: ADME; summary of the method: as §4
[23] = Therapeutic index, ratio of HC50 for human RBCs to MIC for Staphylococcus aureus MTCC 3160; conditions: red blood cells (RBCs), read-out: TI
Cryptococcus neoformans = experiment: Antifungal activity against Cryptococcus neoformans ATCC 2344 after 48 to 72 hrs by M27-A method; format: functional; summary of the method: as §7
Aspergillus fumigatus [24] = experiment: Antifungal activity against fluconazole-resistant Aspergillus fumigatus IGMC/LM1/0336 after 24 hrs by M27-A method; format: functional; conditions: IGMC/LM1/0336, 24 h; summary of the method: as §5
Candida albicans [25] = experiment: Antifungal activity against Candida albicans ATCC 24433 after 48 to 72 hrs by M27-A method; format: functional; summary of the method: as §7
Escherichia coli [26] = experiment: Antibacterial activity against imipenem-resistant Escherichia coli PGI/ DML02292 clinical isolate after 18 hrs by micro dilution broth assay; format: functional; conditions: PGI/ DML02292, 18 h
Aspergillus niger = experiment: Antifungal activity against Aspergillus niger ATCC 64028 after 24 hrs by M27-A method; format: functional; conditions: ATCC 64028, 24 h; summary of the method: as §7
[27] = Hemolytic activity in human RBCs; format: ADME, cell-based, Erythrocyte; conditions: red blood cells (RBCs)
Summary of the method: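 Washed fresh human erythrocytes, 4% (v/v) in PBS (35 mM phosphate, 150 mM NaCl, pH 7.2), mixed 1:1 with 2-fold dilutions in PBS. Incubated 1 h at 37 °C without agitation, then centrifuged at 1000 g for 5 min. Supernatant hemoglobin read at 440 nm; % hemolysis = 100(A−A0)/(At−A0).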

CCCCCCCCCCCCCC(=O)Nc1cccc(C(=O)NC(CCCN)C(=O)NC(CCCN)C(=O)NC(CCCN)C(=O)NC(CCCN)C(N)=O)c1 (configuration not stated) ({Myristoyl-3Abz}-[Orn][Orn][Orn][Orn]-NH2; configuration not given here)
remaining at 96 h [1]: 76%
MIC (Bacillus subtilis): 10 µg/mL (≈ 12.5 µM)
selectivity ratio [2]: 400
growth inhibition (GI) (Escherichia coli [3]): Active
Stability (Plasma): Stable
MIC (Escherichia coli [4]): 1.25 µg/mL (≈ 1.56 µM)
FC (Staphylococcus aureus [5]): 5
Activity [6]: 77%
Stability [7]: Stable
MIC (Candida albicans [8]): 4 µg/mL (≈ 4.98 µM)
Activity (Staphylococcus aureus [9]): Active
growth inhibition (GI) (Staphylococcus aureus [10]): Active
MIC (Aspergillus fumigatus [11]): 2.25 µg/mL (≈ 2.8 µM)
Activity (Staphylococcus aureus [12]): Active
MIC (Staphylococcus aureus [13]): 2 µg/mL (≈ 2.49 µM)
Activity [14]: 29%
Activity (Escherichia coli [15]): Active
MIC (Staphylococcus aureus [16]): 1.5 µg/mL (≈ 1.87 µM)
FC (Escherichia coli [17]): 5
Activity [18]: 58%
Activity (Escherichia coli [19]): Active
Activity (Staphylococcus aureus [20]): Active
Activity (Escherichia coli [21]): inactive
MIC (Pseudomonas aeruginosa): 2 µg/mL (≈ 2.49 µM)
Activity [22]: 93%
selectivity ratio [23]: 333
MIC (Cryptococcus neoformans): 6.25 µg/mL (≈ 7.78 µM)
MIC (Aspergillus fumigatus [24]): 4 µg/mL (≈ 4.98 µM)
MIC (Candida albicans [25]): 3.1 µg/mL (≈ 3.86 µM)
MIC (Escherichia coli [26]): 3.1 µg/mL (≈ 3.86 µM)
MIC (Aspergillus niger): 3 µg/mL (≈ 3.74 µM)
HC50 [27]: 500 µg/mL
